Measured values as given in paper PMC3966939 (Stroke; a journal of cerebral circulation, 2014).

What was measured:
[1] = system: rat model of embolic middle cerebral artery occlusion (MCAO); assay: MRI measurement of ischemic lesion; assay type: in vivo; details: treatment started 4h after MCAO; MRI at 1, 72 and 144 h after MCAO; n=10/group
Method in brief: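 Rats received IV tPA (10 mg/kg) alone or tPA plus peptide, starting 4 h after embolic MCAO. Imaging was done on a 7 T scanner with T2-weighted and diffusion-weighted images at 1, 72 and 144 h. Ischemic area was taken from the T2 map using a threshold of two SD above the contralateral hemisphere. Groups were compared by one-way ANOVA.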

p-Smad2/3 = assay: Immunohistochemistry: p-Smads2/3 immunoreactive vessels; assay type: in vivo, rat; details: treatment 4h after MCAO, 24h; compared to the saline treatment
Method in brief: (§1)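 Embolic-MCAO male Wistar rats were treated 4 h after stroke onset with one of three regimens: IV tPA (10 mg/kg) alone, tPA plus peptide (0.8 mg/kg/day, IA then SC pump), or saline (n=4–6). Rats were killed 24 h after treatment began. Frozen 8 μm coronal sections (bregma −0.4 to −1.4 mm) were immunostained, and immunoreactive vessels in ischemic brain were counted. One-way ANOVA with Hochberg adjustment was used.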

TGF-β1 = assay: Immunohistochemistry: TGF-β1 immunoreactive vessels; assay type: in vivo, rat; details: treatment 4h after MCAO, 24h; compared to the saline treatment
Method in brief: as §1

NF-κB (p65) = assay: Immunohistochemistry: p65 immunoreactive vessels; assay type: in vivo, rat; details: treatment 4h after MCAO, 24h; ipsilateral hemisphere
Method in brief: as §1

PAI-1 = assay: Immunohistochemistry: PAI-1 immunoreactive vessels; assay type: in vivo, rat; details: treatment 4h after MCAO, 24h; double immunostaining
Method in brief: as §1

[2] = system: rat model of embolic middle cerebral artery occlusion (MCAO); assay: Incidence of gross hemorrhage on H&E stained coronal sections; assay type: in vivo; details: treatment started 4h after MCAO; H&E sections 7 days after MCAO
Method in brief: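 In embolic-MCAO male Wistar rats, treatment began 1 or 4 h after occlusion. The peptide was given at 0.8 mg/kg/day (IA for 2 h, then SC pump for 3 days), with or without IV tPA 10 mg/kg at 4 h. Rats were killed at day 7. Seven H&E coronal sections per animal were scored for blood visible to the unaided eye, expressed as group percentage. Fisher exact test was applied.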

tissue plasminogen activator [tPA]
ischemic lesion by MRI (T2) [1]: increased over 144h | density of p-Smads2/3 immunoreactive vessels (p-Smad2/3): failed to reduce the densities | density of TGF-β1 immunoreactive vessels (TGF-β1): failed to reduce the densities | p65 immunoreactive vessels (NF-κB (p65)): augmented | PAI-1 immunoreactive vessel density (PAI-1): further increased | incidence of gross hemorrhage [2]: 38%
